Publication PMC3254186 (Frontiers in Pharmacology, 2011)

Key:
Type in all cases: cell-based
Kir2.1 = molecular target: T1, Kir2.1 (Homo sapiens, UniProt P63252); experiment: Two-electrode voltage clamp in Xenopus oocytes, Kir2.1
T1 sequence (P63252 1-427): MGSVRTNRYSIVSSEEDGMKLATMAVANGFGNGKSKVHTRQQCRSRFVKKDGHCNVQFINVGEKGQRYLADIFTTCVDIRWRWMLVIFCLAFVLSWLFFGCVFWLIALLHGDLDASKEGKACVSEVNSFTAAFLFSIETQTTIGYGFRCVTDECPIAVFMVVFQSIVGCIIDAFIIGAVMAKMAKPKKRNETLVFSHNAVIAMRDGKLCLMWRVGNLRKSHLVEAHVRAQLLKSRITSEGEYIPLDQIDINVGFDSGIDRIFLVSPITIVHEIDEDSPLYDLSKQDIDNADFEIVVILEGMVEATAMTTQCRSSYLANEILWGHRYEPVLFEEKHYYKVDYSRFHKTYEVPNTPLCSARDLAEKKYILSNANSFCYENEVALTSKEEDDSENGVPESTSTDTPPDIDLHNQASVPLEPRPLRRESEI
Method in brief: (§1)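 Stage V–VI Xenopus oocytes were defolliculated with 1 mg/mL collagenase and injected with 0.5–10 ng cRNA. They were kept at 16°C in modified L-15 for 24–72 h. Two-electrode voltage clamp at 20–23°C: held at −75 mV and stepped to −120 mV for 200 ms every 5 s, with current at −120 mV tracked over time. Test compound (50 μM) was perfused, then 2 mM Ba2+. Time constant of inhibition derived.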

Kir7.1 = molecular target: T2, Kir7.1 (Homo sapiens, UniProt O60928); experiment: Two-electrode voltage clamp in Xenopus oocytes, Kir7.1
T2 sequence (O60928 1-360): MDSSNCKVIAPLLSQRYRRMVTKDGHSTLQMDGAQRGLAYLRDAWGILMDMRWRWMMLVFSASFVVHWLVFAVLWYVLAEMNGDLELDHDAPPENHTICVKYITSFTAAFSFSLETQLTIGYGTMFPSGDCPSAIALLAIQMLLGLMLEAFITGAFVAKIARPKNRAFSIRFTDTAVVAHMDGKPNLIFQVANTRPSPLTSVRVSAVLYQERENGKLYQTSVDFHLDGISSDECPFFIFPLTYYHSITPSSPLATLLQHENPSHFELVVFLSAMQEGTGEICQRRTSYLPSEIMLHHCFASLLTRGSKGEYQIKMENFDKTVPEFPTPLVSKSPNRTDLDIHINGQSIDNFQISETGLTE
Method in brief: as §1

Kir2.3 = molecular target: T3, Kir2.3 (Homo sapiens, UniProt P48050); experiment: Two-electrode voltage clamp in Xenopus oocytes, Kir2.3
T3 sequence (P48050 1-445): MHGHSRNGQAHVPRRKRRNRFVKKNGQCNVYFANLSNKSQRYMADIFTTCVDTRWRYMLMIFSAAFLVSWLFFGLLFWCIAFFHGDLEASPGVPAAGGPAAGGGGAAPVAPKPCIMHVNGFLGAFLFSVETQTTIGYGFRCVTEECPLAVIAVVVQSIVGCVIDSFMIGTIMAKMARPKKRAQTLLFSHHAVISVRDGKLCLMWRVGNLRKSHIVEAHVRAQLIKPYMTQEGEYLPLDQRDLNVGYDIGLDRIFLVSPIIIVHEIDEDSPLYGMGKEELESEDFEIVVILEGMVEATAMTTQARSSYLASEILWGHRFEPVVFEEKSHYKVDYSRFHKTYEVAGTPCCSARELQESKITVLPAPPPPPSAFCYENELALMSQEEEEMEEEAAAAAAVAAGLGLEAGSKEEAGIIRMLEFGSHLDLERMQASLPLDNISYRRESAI
Method in brief: as §1

With `Cc1ccc(OCC(O)Cn2c(=N)n(Cc3ccccc3)c3ccccc32)cc1` (stereo not drawn) [Compound 1, 1-(3-benzyl-2-imino-2,3-dihydro-1H-benzo[d]imidazol-1-yl)-3-(p-tolyloxy)propan-2-ol] the “time constant (τ) of Kir2.1 inhibition” value (Kir2.1; TEVC oocytes, 50 μM, n = 4) was 735 ± 85 s, the inhibition at 50 µM (Kir2.1; read-out: inhibition of Kir2.1) was 30.2 ± 9.4% and the “time constant of Kir7.1 inhibition” value (Kir7.1; TEVC oocytes, 50 μM, n = 8) was 38 ± 6 s. The inhibition at 50 µM (Kir7.1; read-out: inhibition of Kir7.1) was 66 ± 6%, the “time constant (τ) of Kir2.3 inhibition” value (Kir2.3; TEVC oocytes, 50 μM, n = 7) was 154 ± 32 s and the inhibition at 50 µM (Kir2.3; read-out: inhibition of Kir2.3) was 80.9 ± 5%.
